Assay results as given in ChEMBL document CHEMBL1137159, “Aminotriazine 5-HT7 antagonists” (Bioorg Med Chem Lett, 2004).

Target: T1, Adrenergic receptor alpha-1 (Homo sapiens, UniProt P35348+P25100+P35368)
T1 sequence (P35348 whole entry): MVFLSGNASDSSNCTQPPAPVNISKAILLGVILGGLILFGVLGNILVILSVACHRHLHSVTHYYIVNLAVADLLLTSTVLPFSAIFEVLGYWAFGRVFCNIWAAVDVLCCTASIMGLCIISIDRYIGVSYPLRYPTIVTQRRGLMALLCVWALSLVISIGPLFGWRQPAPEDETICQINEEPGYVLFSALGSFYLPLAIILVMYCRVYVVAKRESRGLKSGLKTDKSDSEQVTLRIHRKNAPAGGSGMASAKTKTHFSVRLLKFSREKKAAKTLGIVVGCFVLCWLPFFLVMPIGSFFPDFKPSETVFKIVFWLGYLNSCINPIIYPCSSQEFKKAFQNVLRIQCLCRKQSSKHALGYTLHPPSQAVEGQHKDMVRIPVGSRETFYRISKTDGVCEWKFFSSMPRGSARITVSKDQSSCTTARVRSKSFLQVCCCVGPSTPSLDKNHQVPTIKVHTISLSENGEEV
T1 sequence (P25100 whole entry): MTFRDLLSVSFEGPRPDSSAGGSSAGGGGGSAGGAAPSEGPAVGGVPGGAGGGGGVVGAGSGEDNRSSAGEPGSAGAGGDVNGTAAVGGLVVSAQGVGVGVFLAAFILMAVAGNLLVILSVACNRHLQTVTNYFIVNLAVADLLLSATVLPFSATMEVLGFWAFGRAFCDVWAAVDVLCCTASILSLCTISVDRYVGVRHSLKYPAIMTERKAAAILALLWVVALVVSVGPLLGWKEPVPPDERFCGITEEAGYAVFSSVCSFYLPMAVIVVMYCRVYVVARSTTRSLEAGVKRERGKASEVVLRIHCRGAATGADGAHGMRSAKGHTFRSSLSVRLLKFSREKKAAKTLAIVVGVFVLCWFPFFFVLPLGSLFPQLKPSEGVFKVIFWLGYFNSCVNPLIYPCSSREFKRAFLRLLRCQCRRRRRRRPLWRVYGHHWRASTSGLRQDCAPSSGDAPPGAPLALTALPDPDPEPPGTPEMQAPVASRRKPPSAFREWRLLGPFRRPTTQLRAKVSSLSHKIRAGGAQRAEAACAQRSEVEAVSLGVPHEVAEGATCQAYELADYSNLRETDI
T1 sequence (P35368 whole entry): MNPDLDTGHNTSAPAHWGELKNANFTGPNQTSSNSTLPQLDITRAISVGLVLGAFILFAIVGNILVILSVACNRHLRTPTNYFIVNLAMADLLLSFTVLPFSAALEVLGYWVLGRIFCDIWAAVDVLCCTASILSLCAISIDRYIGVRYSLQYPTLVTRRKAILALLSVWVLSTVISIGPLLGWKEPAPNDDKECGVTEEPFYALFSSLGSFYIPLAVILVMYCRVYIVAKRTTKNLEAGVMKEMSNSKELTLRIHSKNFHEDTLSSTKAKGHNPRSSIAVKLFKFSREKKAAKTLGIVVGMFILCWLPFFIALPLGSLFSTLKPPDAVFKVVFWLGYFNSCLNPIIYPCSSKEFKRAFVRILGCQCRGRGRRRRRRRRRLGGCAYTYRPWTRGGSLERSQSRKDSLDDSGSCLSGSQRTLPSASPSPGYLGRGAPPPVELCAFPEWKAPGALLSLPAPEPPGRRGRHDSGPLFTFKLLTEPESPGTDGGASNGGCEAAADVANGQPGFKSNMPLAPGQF
Test: Binding affinity against Alpha1 adrenergic receptor
Type: protein assay
Settings: not given

| Structure (SMILES) | Ki [nM] |
| --- | --- |
| CC(Nc1nc(N)nc(NCCc2cccs2)n1)c1ccc(F)cc1 (racemic) | > 1000 |
| C[C@H](Nc1nc(N)nc(NCCOc2ccc(F)cc2)n1)c1ccc(F)cc1 | 100 |
| C[C@H](Nc1nc(N)nc(NCCc2ccc(F)cc2)n1)c1ccc(F)cc1 | 200 |
| C[C@H](Nc1nc(N)nc(NCCOc2ccccc2)n1)c1ccccc1 | 300 |
| C[C@H](Nc1nc(N)nc(NCCc2ccccn2)n1)c1ccc(F)cc1 | > 1000 |

Target: 5-hydroxytryptamine receptor 6 (Homo sapiens, UniProt P50406)
Sequence (P50406 whole entry): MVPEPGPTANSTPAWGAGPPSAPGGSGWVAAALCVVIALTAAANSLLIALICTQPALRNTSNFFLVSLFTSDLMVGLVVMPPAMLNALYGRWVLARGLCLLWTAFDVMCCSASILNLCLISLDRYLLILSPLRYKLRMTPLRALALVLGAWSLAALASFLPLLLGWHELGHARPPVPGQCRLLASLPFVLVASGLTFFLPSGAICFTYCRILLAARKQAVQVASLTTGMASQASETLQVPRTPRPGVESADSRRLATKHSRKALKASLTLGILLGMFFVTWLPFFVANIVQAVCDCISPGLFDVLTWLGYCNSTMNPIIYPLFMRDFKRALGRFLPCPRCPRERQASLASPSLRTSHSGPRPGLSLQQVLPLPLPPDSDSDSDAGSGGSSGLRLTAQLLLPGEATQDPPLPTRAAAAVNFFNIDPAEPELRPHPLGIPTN
Test: Binding affinity against 5-Hydroxy tryptamine 6 receptor
Settings: not given

| Structure (SMILES) | Ki [nM] |
| --- | --- |
| CC(Nc1nc(N)nc(NCCc2cccs2)n1)c1ccc(F)cc1 (racemic) | 380 |
| C[C@H](Nc1nc(N)nc(NCCOc2ccc(F)cc2)n1)c1ccc(F)cc1 | > 1000 |
| C[C@H](Nc1nc(N)nc(NCCc2ccc(F)cc2)n1)c1ccc(F)cc1 | 172 |
| C[C@H](Nc1nc(N)nc(NCCOc2ccccc2)n1)c1ccccc1 | > 1000 |
| C[C@H](Nc1nc(N)nc(NCCc2ccccn2)n1)c1ccc(F)cc1 | > 1000 |

Target: 5-hydroxytryptamine receptor 7 (Homo sapiens, UniProt P34969)
Sequence (P34969 whole entry): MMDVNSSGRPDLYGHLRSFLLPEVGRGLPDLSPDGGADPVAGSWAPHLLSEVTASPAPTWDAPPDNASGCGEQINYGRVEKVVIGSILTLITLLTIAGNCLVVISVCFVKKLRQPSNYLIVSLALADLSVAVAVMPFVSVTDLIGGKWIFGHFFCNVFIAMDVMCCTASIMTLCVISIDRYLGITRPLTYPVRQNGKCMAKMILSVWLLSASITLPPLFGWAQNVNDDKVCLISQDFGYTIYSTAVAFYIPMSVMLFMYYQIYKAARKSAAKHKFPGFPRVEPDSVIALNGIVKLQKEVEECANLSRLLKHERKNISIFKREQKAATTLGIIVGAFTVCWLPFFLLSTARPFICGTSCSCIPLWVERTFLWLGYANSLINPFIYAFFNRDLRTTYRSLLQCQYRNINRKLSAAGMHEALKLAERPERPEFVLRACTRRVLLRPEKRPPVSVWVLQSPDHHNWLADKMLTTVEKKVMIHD
Test: Binding affinity against 5-Hydroxy tryptamine 7 receptor
Settings: not given
In short: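 Membranes from CHO cells expressing human 5-HT7, homogenized, pelleted at 18,000g, stored at -80 °C. Each well held 30 µg protein in 50 mM HEPES. Incubation was 60 min at 25 °C with 0.1-1000 nM compound and 1 nM [3H]-5-carboxamidotryptamine; nonspecific binding was defined with 10 µM serotonin. Stopped with ice-cold HEPES, GF/B filtration, scintillation counting. Ki by nonlinear regression; triplicate or more.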

| Structure (SMILES) | Ki [nM] |
| --- | --- |
| CC(Nc1nc(N)nc(NCCCc2ccccc2)n1)c1ccccc1 (racemic) | 60 |
| CC(Nc1nc(N)nc(NCCc2cccs2)n1)c1ccc(F)cc1 (racemic) | 2 |
| CC(Nc1nc(N)nc(NCCc2ccncc2)n1)c1ccc(F)cc1 (racemic) | > 1000 |
| C[C@H](Nc1nc(F)nc(NCCOc2ccccc2)n1)c1ccccc1 | 10 |
| C[C@H](Nc1nc(N)nc(NCCc2ccc(F)cc2)n1)c1ccc(F)cc1 | 2 |
| C[C@H](Nc1ncnc(NCCOc2ccccc2)n1)c1ccccc1 | 3 |
| CC(Nc1nc(N)nc(NCCc2cccnc2)n1)c1ccc(F)cc1 (racemic) | > 41000 |
| CC(Nc1nc(N)nc(NCCc2ccccc2)n1)c1ccc(F)cc1 (stereo not drawn) | 8 |
| CC(Nc1nc(N)nc(NCCOc2ccccc2)n1)c1ccccc1 (racemic) | 8 |
| C[C@@H](Nc1nc(N)nc(NCCOc2ccccc2)n1)c1ccccc1 | > 1000 |
| C[C@H](Nc1nc(NCCOc2ccccc2)nc(N(C)C)n1)c1ccccc1 | 23 |
| C[C@H](Nc1nc(N)nc(NCCOc2ccccc2)n1)c1ccccc1 | 3 |
| C[C@H](Nc1nc(N)nc(NCCc2ccccn2)n1)c1ccc(F)cc1 | 9 |
| Cc1nc(NCCOc2ccccc2)nc(N[C@@H](C)c2ccccc2)n1 | 54 |

Test system: not listed separately
Test: Oral bioavailability in rat
Type: ADME, organism-based
Settings: in vivo

| Structure (SMILES) | bioavailability [%] |
| --- | --- |
| C[C@H](Nc1nc(N)nc(NCCOc2ccc(F)cc2)n1)c1ccc(F)cc1 | 57 |
| C[C@H](Nc1nc(N)nc(NCCc2ccc(F)cc2)n1)c1ccc(F)cc1 | 44 |
| C[C@H](Nc1nc(N)nc(NCCOc2ccccc2)n1)c1ccccc1 | 12 |
| C[C@H](Nc1nc(N)nc(NCCc2ccccn2)n1)c1ccc(F)cc1 | 15 |

Target: T2, 5-hydroxytryptamine receptor 2C (Homo sapiens, UniProt P28335)
T2 sequence (P28335 whole entry): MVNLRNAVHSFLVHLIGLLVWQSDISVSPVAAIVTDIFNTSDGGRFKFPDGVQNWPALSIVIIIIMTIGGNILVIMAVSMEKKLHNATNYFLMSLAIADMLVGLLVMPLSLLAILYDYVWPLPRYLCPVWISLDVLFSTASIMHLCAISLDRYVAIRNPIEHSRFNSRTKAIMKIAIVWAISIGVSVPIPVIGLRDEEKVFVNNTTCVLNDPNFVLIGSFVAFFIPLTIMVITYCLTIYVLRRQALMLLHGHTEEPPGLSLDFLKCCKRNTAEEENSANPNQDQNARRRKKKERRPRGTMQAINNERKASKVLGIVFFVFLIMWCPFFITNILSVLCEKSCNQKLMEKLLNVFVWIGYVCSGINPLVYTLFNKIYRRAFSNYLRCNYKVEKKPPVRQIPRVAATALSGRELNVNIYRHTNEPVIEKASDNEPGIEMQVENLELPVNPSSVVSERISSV
Test: Binding affinity against 5-Hydroxy tryptamine 2C receptor
Settings: not given

| Structure (SMILES) | Ki [nM] |
| --- | --- |
| CC(Nc1nc(N)nc(NCCc2cccs2)n1)c1ccc(F)cc1 (racemic) | 10 |
| C[C@H](Nc1nc(N)nc(NCCOc2ccc(F)cc2)n1)c1ccc(F)cc1 | > 1000 |
| C[C@H](Nc1nc(N)nc(NCCc2ccc(F)cc2)n1)c1ccc(F)cc1 | 20 |
| C[C@H](Nc1nc(N)nc(NCCOc2ccccc2)n1)c1ccccc1 | > 1000 |
| C[C@H](Nc1nc(N)nc(NCCc2ccccn2)n1)c1ccc(F)cc1 | 160 |
